From paper PMC4444071 (ACS infectious diseases, 2015)
Where two headings read alike, the source gives them in different places.

Experiments:
[1] = test system: herpes simplex virus helicase; settings: read-out: helicase-catalyzed ATP hydrolysis IC50, cited from earlier work
HCV NS3h [2] = molecular target: T1, HCV NS3h (Hepatitis C virus genotype 1b, UniProt Q9WMX2); experiment: HCV NS3h-catalyzed ATP hydrolysis assay; assay type: biochemical; settings: read-out: HCV ATPase IC50
Procedure, shortened: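 HCV NS3h (4 nM) in 25 mM Tris pH 7.5, 1.25 mM MgCl2, 100 μM ATP, 15 μM poly(U) RNA (as nucleotide), 33 μg/mL BSA, 0.07% Tween 20, 0.3 mM DTT, 0.6% DMSO. Started with MgCl2; 30 min at 23 °C. Released phosphate read at 620 nm with Biomol Green. Scaled to 6.7 μM ATA (100%) and DMSO (0%). IC50 from variable-slope nonlinear fit.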

HCV NS3h [3] = molecular target: T1, HCV NS3h; settings: read-out: HCV DNA-helicase IC50; HCV NS3h DNA unwinding; ref Li et al.[36]; cited from earlier work
HCV NS3h [4] = molecular target: T1, HCV NS3h; experiment: HCV NS3h RNA unwinding assay; assay type: biochemical; settings: read-out: HCV RNA-helicase IC50, values without asterisk
DENV NS3h [5] = molecular target: T2, DENV NS3h (Dengue virus type 2, UniProt Q91H74); assay type: biochemical; settings: read-out: DENV ATPase IC50; DENV NS3h-catalyzed ATP hydrolysis; 100 μM ATP, poly(U) RNA, pH 7.5
T2 sequence (Q91H74 1646-2093 limits assumed): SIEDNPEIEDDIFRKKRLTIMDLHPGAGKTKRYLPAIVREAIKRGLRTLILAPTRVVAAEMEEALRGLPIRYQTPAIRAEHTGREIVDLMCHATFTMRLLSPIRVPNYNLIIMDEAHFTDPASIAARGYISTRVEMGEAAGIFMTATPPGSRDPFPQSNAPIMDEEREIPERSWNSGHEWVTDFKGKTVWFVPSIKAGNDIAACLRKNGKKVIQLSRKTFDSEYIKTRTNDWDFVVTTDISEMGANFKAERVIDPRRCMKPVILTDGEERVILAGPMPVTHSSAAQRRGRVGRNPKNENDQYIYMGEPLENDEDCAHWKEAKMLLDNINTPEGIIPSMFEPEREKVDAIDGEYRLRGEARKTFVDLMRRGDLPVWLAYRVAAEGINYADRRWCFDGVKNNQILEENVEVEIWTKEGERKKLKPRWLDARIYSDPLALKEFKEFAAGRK

DENV NS3h [6] = molecular target: T2, DENV NS3h; assay type: biochemical; settings: for IC50: read-out: DENV RNA-helicase IC50, DENV NS3h RNA unwinding, 100 nM DENV helicase
[7] = test system: subgenomic DENV-2 replicon; experiment: DENV subgenomic replicon assay
[8] = test system: West Nile virus (Kunjin subtype); experiment: West Nile virus; assay type: cell-based; settings: 50 μM compound, BHK cells, 72 h

T1 sequence (Q9WMX2 1192-1657): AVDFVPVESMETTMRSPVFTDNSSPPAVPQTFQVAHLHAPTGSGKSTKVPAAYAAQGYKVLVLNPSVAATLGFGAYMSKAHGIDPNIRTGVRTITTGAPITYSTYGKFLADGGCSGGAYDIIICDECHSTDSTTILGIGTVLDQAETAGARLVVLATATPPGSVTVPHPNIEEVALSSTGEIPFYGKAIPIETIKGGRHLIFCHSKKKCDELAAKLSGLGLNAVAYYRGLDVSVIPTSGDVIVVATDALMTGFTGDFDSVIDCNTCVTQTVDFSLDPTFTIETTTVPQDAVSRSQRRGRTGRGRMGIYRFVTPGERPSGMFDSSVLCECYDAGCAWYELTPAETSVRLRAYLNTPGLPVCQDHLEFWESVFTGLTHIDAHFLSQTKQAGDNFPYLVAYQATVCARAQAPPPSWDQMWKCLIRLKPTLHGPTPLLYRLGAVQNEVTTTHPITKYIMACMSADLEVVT

Structure (SMILES) | IC50 (HCV NS3h [2]) | IC50 (HCV NS3h [3]) | IC50 (HCV NS3h [4]) | IC50 (DENV NS3h [5]) | IC50 (DENV NS3h [6]) | further results
Cc1nc(N(C)C(=O)Cc2ccc(-c3ccccn3)cc2)sc1S(N)(=O)=O [BAY 57-1293] |  |  |  |  |  | IC50 ([1]; purified HSV helicase): 30 nM
Cc1cccc(C)c1N(CC(=O)Nc1ccc(-c2ncon2)cc1)C(=O)C1CCS(=O)(=O)CC1 [amenamevir] |  |  |  |  |  | IC50 ([1]; HSV helicase): 78 nM
Cc1ccc2nc(-c3ccc4nc(-c5ccc(NC(=O)c6ccccc6)cc5)sc4c3)sc2c1S(=O)(=O)O [compound 1] | 69 ± 6 µM | 11 ± 1.5 µM | 8.5 ± 2 µM | 5.3 ± 1.2 µM |  | 
Cc1ccc2nc(-c3ccc4nc(-c5ccc(NC(=O)c6ccc(N)cc6)cc5)sc4c3)sc2c1S(=O)(=O)O [compound 2] | 58 ± 10 µM | 10 ± 2.4 µM |  | 2.8 ± 0.6 µM | 7.6 ± 1.6 µM | 
Cc1ccc2nc(-c3ccc4nc(-c5ccc(NC(=O)c6ccc(F)cc6)cc5)sc4c3)sc2c1S(=O)(=O)O [compound 3] | 32 ± 7 µM | 5.2 ± 0.6 µM |  | 3 ± 0.4 µM | 6.6 ± 0.9 µM | 
COc1ccc(C(=O)Nc2ccc(-c3nc4ccc(-c5nc6ccc(C)c(S(=O)(=O)O)c6s5)cc4s3)cc2)cc1 [compound 4] | 115 ± 14 µM | 10 ± 2.6 µM |  | 3 ± 0.5 µM |  | 
COC(=O)c1ccc(C(=O)Nc2ccc(-c3nc4ccc(-c5nc6ccc(C)c(S(=O)(=O)O)c6s5)cc4s3)cc2)cc1.N [compound 5] | > 200 µM | 9.7 ± 4.6 µM |  | 0.4 ± 0.1 µM | 7.9 ± 2.5 µM | times more compound needed to inhibit RNA unwinding than ATP hydrolysis (DENV NS3h [6]; DENV NS3h, unwinding vs ATPase): About 20 times
Cc1ccc2nc(-c3ccc4nc(-c5ccc(NC(=O)c6ccc(Cl)cc6)cc5)sc4c3)sc2c1S(=O)(=O)O [compound 6] | 53 ± 4 µM | 3.4 ± 0.3 µM | 3.3 ± 1 µM | 1.4 ± 0.2 µM | 5.6 ± 1.2 µM | 
Cc1ccc(C(=O)Nc2ccc(-c3nc4ccc(-c5nc6ccc(C)c(S(=O)(=O)O)c6s5)cc4s3)cc2)cc1 [compound 7] | 61 ± 1 µM | 3.3 ± 0.3 µM | 3.9 ± 1 µM | 1.1 ± 0.2 µM | 4.3 ± 1.9 µM | 
Cc1ccc2nc(-c3ccc4nc(-c5ccc(NC(=O)c6ccc(C(F)(F)F)cc6)cc5)sc4c3)sc2c1S(=O)(=O)O [compound 8] | 111 ± 60 µM | 1.8 ± 0.4 µM | 2.8 ± 2 µM | 1.2 ± 0.2 µM | 5.2 ± 0.6 µM | 
Cc1ccc2nc(-c3ccc4nc(-c5ccc(NC(=O)c6ccc(C(C)(C)C)cc6)cc5)sc4c3)sc2c1S(=O)(=O)O [compound 9] | > 200 µM | 8.2 ± 1 µM |  | 4 ± 0.5 µM | 10 ± 3.4 µM | 
Cc1ccc2nc(-c3ccc4nc(-c5ccc(NC(=O)c6ccc(N(C)C)cc6)cc5)sc4c3)sc2c1S(=O)(=O)O [compound 10] | > 200 µM | 11 ± 6.7 µM | 8.6 ± 2 µM | 3.4 ± 0.3 µM |  | 
Cc1ccc2nc(-c3ccc4nc(-c5ccc(NC(=O)c6ccc(Br)cc6)cc5)sc4c3)sc2c1S(=O)(=O)O [compound 11] | 21 ± 6 µM | 5.2 ± 4 µM |  | 1.1 ± 0.1 µM | 5 ± 1.2 µM | 
Cc1ccc2nc(-c3ccc4nc(-c5ccc(NC(=O)c6ccc(NC(=O)OCC7c8ccccc8-c8ccccc87)cc6)cc5)sc4c3)sc2c1S(=O)(=O)O [compound 12] | 39 ± 31 µM | 5.4 ± 1 µM | 2.8 ± 1 µM | 1.3 ± 0.3 µM | 3.5 ± 1.7 µM | 
Cc1ccc2nc(-c3ccc4nc(-c5ccc(NC(=O)c6cccc(Cl)c6)cc5)sc4c3)sc2c1S(=O)(=O)O [compound 13] | 24 ± 5 µM | 2.6 ± 1 µM | 5.9 ± 2 µM | 4 ± 0.8 µM | 5.1 ± 0.9 µM | 
Cc1ccc2nc(-c3ccc4nc(-c5ccc(NC(=O)c6ccc(Cl)c(Cl)c6)cc5)sc4c3)sc2c1S(=O)(=O)O [compound 14] | 53 ± 3 µM | 3.7 ± 1 µM |  | 2.7 ± 0.2 µM | 3.6 ± 0.9 µM | 
Cc1ccc2nc(-c3ccc4nc(-c5ccc(NC(=O)c6ccccc6C(F)(F)F)cc5)sc4c3)sc2c1S(=O)(=O)O [compound 15] | 71 ± 23 µM | 14 ± 1 µM | 22.8 ± 5 µM | 5.4 ± 0.8 µM |  | 
Cc1ccc2nc(-c3ccc4nc(-c5ccc(NC(=O)c6cccc(C(F)(F)F)c6)cc5)sc4c3)sc2c1S(=O)(=O)O [compound 16] | > 200 µM | 20 ± 12 µM | 22.4 ± 8 µM | 9.7 ± 3.1 µM |  | 
Cc1ccc2nc(-c3ccc4nc(-c5ccc(NC(=O)c6c(F)cccc6C(F)(F)F)cc5)sc4c3)sc2c1S(=O)(=O)O [compound 17] | 93 ± 16 µM | 17 ± 6 µM | 32.5 ± 7 µM |  |  | 
Cc1ccc2nc(-c3ccc4nc(-c5ccc(NC(=O)c6cccc(C(F)(F)F)c6F)cc5)sc4c3)sc2c1S(=O)(=O)O [compound 18] | 42 ± 14 µM | 9.2 ± 3 µM |  | 4.3 ± 0.3 µM |  | 
Cc1ccc2nc(-c3ccc4nc(-c5ccc(NC(=O)c6ccc(C(F)(F)F)c(F)c6)cc5)sc4c3)sc2c1S(=O)(=O)O [compound 19] | 55 ± 42 µM | 17 ± 7 µM | 5.4 ± 2 µM | 3.5 ± 1.1 µM |  | 
Cc1ccc2nc(-c3ccc4nc(-c5ccc(NC(=O)c6cc(C(F)(F)F)cc(C(F)(F)F)c6)cc5)sc4c3)sc2c1S(=O)(=O)O.N [compound 20] | > 200 µM |  |  | 63 ± 20 µM | 7.7 ± 1.8 µM | times less compound needed to inhibit RNA unwinding than ATP hydrolysis (DENV NS3h [6]; DENV NS3h, unwinding vs ATPase): about 8 times
Cc1ccc2nc(-c3ccc4nc(-c5ccc(NC(=O)c6cc(C(F)(F)F)ccc6F)cc5)sc4c3)sc2c1S(=O)(=O)O [compound 21] | 16 ± 2 µM | 6.4 ± 2 µM | 7.5 ± 2 µM | 3.8 ± 0.2 µM | 5.4 ± 1.3 µM | 
Cc1ccc2nc(-c3ccc4nc(-c5ccc(NC(=O)c6cc(F)ccc6C(F)(F)F)cc5)sc4c3)sc2c1S(=O)(=O)O [compound 22] | 65 ± 10 µM | 19 ± 15 µM |  | 7.2 ± 0.8 µM |  | 
Cc1ccc2nc(-c3ccc4nc(-c5ccc(NC(=O)c6cc(F)cc(C(F)(F)F)c6)cc5)sc4c3)sc2c1S(=O)(=O)O [compound 23] | > 200 µM | 28 ± 7 µM | 9.8 ± 3 µM | 11 ± 5.7 µM |  | 
Cc1ccc2nc(-c3ccc4nc(-c5ccc(NC(=O)c6ccc7nc(-c8ccc(N)cc8)sc7c6)cc5)sc4c3)sc2c1S(=O)(=O)O.N [compound 24] |  |  | 2 ± 0.7 µM | 0.5 ± 0.1 µM | 1.5 ± 0.2 µM | TI (CC50/replicon EC50) ([7]; BHK cell viability CC50 / replicon EC50): 17; inhibition of DENV replicon (in words) ([7]; concentration-response): reduced replication of a subgenomic DENV replicon in cells in a concentration-dependent manner; inhibition of replicon content in concentration-response assays ([7]; eight-point two-fold dilution series starting at 100 μM): more than 90%; EC50 ([7]; read-out: replicon EC50, BHK cell DENV replicon content, 72 h): 7.1 ± 3 µM
Cc1cc(N2C(=O)C(O)=C(C(=O)c3ccc(C)o3)C2c2cc(Cl)cc(Cl)c2)no1 (stereo not drawn) [compound 25] |  |  |  |  |  | effect on West Nile virus plaque-forming units (in words) [8]: lowering plaque-forming units (pfu) to the greatest extent
